{
  "source": "ChEMBL document CHEMBL2440012",
  "about": "“Design, synthesis and anticonvulsant properties of new N-Mannich bases derived from 3-phenylpyrrolidine-2,5-diones” (Bioorg Med Chem, 2013)",
  "key": {"Mus musculus [1]": {"tested_on": "Mus musculus", "experiment": "Anticonvulsant activity in ip dosed albino CF1 mouse assessed as protection against subcutaneous pentylenetetrazole-induced convulsion in half or more animals measured after 0.5 hr", "assay_type": "functional", "settings": "albino CF1, 0.5 h, read-out: MED", "outline": "(§1)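 Male CF-1 mice given ip suspension in 0.5% methylcellulose/water at 30, 100 and 300 mg/kg; MES, scPTZ (pentylenetetrazole 85 mg/kg sc, CD97 dose for clonic seizures ≥5 s) and rotarod (inability to hold balance 1 min in each of three trials) assessed at 0.5 and 4 h; value is minimum dose active in half or more animals.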"}, "Rattus norvegicus [2]": {"tested_on": "Rattus norvegicus", "experiment": "Anticonvulsant activity in albino rat assessed as protection against pilocarpine-induced status epilepticus at 100 mg/kg, ip measured 0.5 hrs post first stage 3 seizure", "assay_type": "functional, organism-based", "parameters": "dose 100 mg/kg", "outline": "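Male Sprague-Dawley rats (150–180 g) dosed ip, followed by challenge dose of pilocarpine; compound given relative to first stage III seizure (time zero or 0.5 h); outcome scored as protection or no protection, plus body-weight change 24 h after first stage III seizure.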"}, "Mus musculus [3]": {"tested_on": "Mus musculus", "experiment": "Anticonvulsant activity in albino CF1 mouse assessed as assessed as protection against 6 Hz psychomotor seizure at 100 mg/kg, ip after 0.5 hr by minimal clonic seizure test", "assay_type": "functional", "settings": "route intraperitoneal", "outline": "(§2)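 Male CF-1 mice, groups of four, dosed ip in 0.5% methylcellulose/water suspension, then challenged by 6-Hz corneal stimulation at 32 mA (0.2 ms pulses, 3 s, constant current) at 0.25, 0.5, 1, 2 or 4 h; count of mice out of four protected from stunned posture/clonic seizure.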"}, "Mus musculus [4]": {"tested_on": "Mus musculus", "experiment": "Toxicity in albino CF1 mouse assessed as sedation at 100 mg/kg, ip measured after 4 hrs by rotorod test", "assay_type": "organism-based", "parameters": "dose 100 mg/kg, route intraperitoneal", "settings": "in vivo"}, "Mus musculus [5]": {"tested_on": "Mus musculus", "experiment": "Anticonvulsant activity in ip dosed albino CF1 mouse assessed as protection against maximal electroshock-induced seizures in half or more animals measured after 0.5 hr", "assay_type": "functional", "settings": "read-out: MED", "outline": "as §1"}, "Mus musculus [6]": {"tested_on": "Mus musculus", "experiment": "Neurotoxicity in ip dosed albino CF1 mouse assessed as minimum motor impairment in half or more animals measured after 4 hrs by rotorod test", "assay_type": "toxicity, organism-based", "settings": "in vivo", "outline": "as §1"}, "Mus musculus [7]": {"tested_on": "Mus musculus", "experiment": "Anticonvulsant activity against 6 Hz psychomotor seizure in ip dosed albino CF1 mouse by minimal clonic seizure test", "assay_type": "functional"}, "Mus musculus [8]": {"tested_on": "Mus musculus", "experiment": "Anticonvulsant activity in albino CF1 mouse assessed as assessed as protection against 6 Hz psychomotor seizure at 100 mg/kg, ip after 2 hrs by minimal clonic seizure test", "assay_type": "functional", "settings": "route intraperitoneal", "outline": "as §2"}, "Mus musculus [9]": {"tested_on": "Mus musculus", "experiment": "Anticonvulsant activity in ip dosed albino CF1 mouse assessed as protection against maximal electroshock-induced seizures in half or more animals measured after 4 hrs", "assay_type": "functional", "settings": "read-out: MED", "outline": "as §1"}, "Mus musculus [10]": {"tested_on": "Mus musculus", "experiment": "Anticonvulsant activity in ip dosed albino CF1 mouse assessed as protection against subcutaneous pentylenetetrazole-induced convulsion in half or more animals measured after 4 hrs", "assay_type": "functional", "settings": "albino CF1, 4 h, read-out: MED", "outline": "as §1"}, "Mus musculus [11]": {"tested_on": "Mus musculus", "experiment": "Anticonvulsant activity against […] psychomotor seizure in ip dosed albino CF1 mouse assessed as time to peak effect by minimal clonic seizure test", "assay_type": "functional"}, "Mus musculus [12]": {"tested_on": "Mus musculus", "experiment": "Anticonvulsant activity in albino CF1 mouse assessed as assessed as protection against 6 Hz psychomotor seizure at 50 mg/kg, ip after 2 hrs by minimal clonic seizure test", "assay_type": "functional", "settings": "route intraperitoneal", "outline": "as §2"}, "Mus musculus [13]": {"tested_on": "Mus musculus", "experiment": "Anticonvulsant activity against […] psychomotor seizure in ip dosed albino CF1 mouse by minimal clonic seizure test", "assay_type": "functional"}, "Mus musculus [14]": {"tested_on": "Mus musculus", "experiment": "Anticonvulsant activity in albino CF1 mouse assessed as assessed as protection against 6 Hz psychomotor seizure at 50 mg/kg, ip after 4 hrs by minimal clonic seizure test", "assay_type": "functional", "settings": "route intraperitoneal", "outline": "as §2"}, "Mus musculus [15]": {"tested_on": "Mus musculus", "experiment": "Neurotoxicity in ip dosed albino CF1 mouse assessed as time to peak effect by rotorod test", "assay_type": "toxicity, organism-based", "settings": "in vivo"}, "Mus musculus [16]": {"tested_on": "Mus musculus", "experiment": "Anticonvulsant activity in albino CF1 mouse assessed as assessed as protection against 6 Hz psychomotor seizure at 50 mg/kg, ip after 1 hr by minimal clonic seizure test", "assay_type": "functional", "settings": "route intraperitoneal", "outline": "as §2"}, "Mus musculus [17]": {"tested_on": "Mus musculus", "experiment": "Anticonvulsant activity in albino CF1 mouse assessed as assessed as protection against 6 Hz psychomotor seizure at 50 mg/kg, ip after 0.5 hr by minimal clonic seizure test", "assay_type": "functional", "settings": "route intraperitoneal", "outline": "as §2"}, "Rattus norvegicus [18]": {"tested_on": "Rattus norvegicus", "experiment": "Anticonvulsant activity in albino Sprague-Dawley rat assessed as protection against maximal electroshock-induced seizures at 30 mg/kg, po measured after 2 hrs", "assay_type": "functional", "outline": "(§3)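 Male Sprague-Dawley rats, four per group, dosed p.o. at 30 mg/kg in 0.5% methylcellulose/water suspension; MES test at 0.25, 0.5, 1, 2 and 4 h, motor impairment examined in parallel; number of rats out of four protected.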"}, "Mus musculus [19]": {"tested_on": "Mus musculus", "experiment": "Anticonvulsant activity in albino CF1 mouse assessed as assessed as protection against 6 Hz psychomotor seizure at 50 mg/kg, ip after 0.25 hr by minimal clonic seizure test", "assay_type": "functional", "settings": "route intraperitoneal", "outline": "as §2"}, "Mus musculus [20]": {"tested_on": "Mus musculus", "experiment": "Anticonvulsant activity in albino CF1 mouse assessed as assessed as protection against 6 Hz psychomotor seizure at 100 mg/kg, ip after 1 hr by minimal clonic seizure test", "assay_type": "functional", "settings": "route intraperitoneal", "outline": "as §2"}, "Mus musculus [21]": {"tested_on": "Mus musculus", "experiment": "Anticonvulsant activity in albino CF1 mouse assessed as assessed as protection against 6 Hz psychomotor seizure at 100 mg/kg, ip after 4 hrs by minimal clonic seizure test", "assay_type": "functional", "settings": "route intraperitoneal", "outline": "as §2"}, "Rattus norvegicus [22]": {"tested_on": "Rattus norvegicus", "experiment": "Anticonvulsant activity in albino Sprague-Dawley rat assessed as protection against maximal electroshock-induced seizures at 30 mg/kg, po measured after 4 hrs", "assay_type": "functional", "outline": "as §3"}, "Mus musculus [23]": {"tested_on": "Mus musculus", "experiment": "Anticonvulsant activity against 6 Hz psychomotor seizure in ip dosed albino CF1 mouse assessed as time to peak effect by minimal clonic seizure test", "assay_type": "functional"}, "Rattus norvegicus [24]": {"tested_on": "Rattus norvegicus", "experiment": "Anticonvulsant activity in albino Sprague-Dawley rat assessed as protection against maximal electroshock-induced seizures at 30 mg/kg, po measured after 0.25 hr", "assay_type": "functional", "outline": "as §3"}, "Rattus norvegicus [25]": {"tested_on": "Rattus norvegicus", "experiment": "Anticonvulsant activity in albino Sprague-Dawley rat assessed as protection against maximal electroshock-induced seizures at 30 mg/kg, po measured after 0.5 hr", "assay_type": "functional", "outline": "as §3"}, "Mus musculus [26]": {"tested_on": "Mus musculus", "experiment": "Anticonvulsant activity in albino CF1 mouse assessed as assessed as protection against 6 Hz psychomotor seizure at 100 mg/kg, ip after 0.25 hr by minimal clonic seizure test", "assay_type": "functional", "settings": "route intraperitoneal", "outline": "as §2"}, "Rattus norvegicus [27]": {"tested_on": "Rattus norvegicus", "experiment": "Anticonvulsant activity in albino Sprague-Dawley rat assessed as protection against maximal electroshock-induced seizures at 30 mg/kg, po measured after 1 hr", "assay_type": "functional", "outline": "as §3"}},
  "note": "The source made the active and inactive calls. The calls are words filed in the database; no cut-off is given here.",
  "data": [
    {"compound": "O=C1CC(c2ccccc2Cl)C(=O)N1CN1CCOCC1", "note": "(racemic)", "values": [
      {"measurement": "minimal effective dose", "setting": "Mus musculus [1]", "value": 100, "unit": "mg/kg"},
      {"measurement": "Activity", "setting": "Rattus norvegicus [2]", "value": "inactive"},
      {"measurement": "Activity", "setting": "Mus musculus [3]", "value": 100, "unit": "%"},
      {"measurement": "MED", "setting": "Mus musculus [4]", "value": 300, "unit": "mg/kg"},
      {"measurement": "minimal effective dose", "setting": "Mus musculus [5]", "value": 100, "unit": "mg/kg"},
      {"measurement": "MED", "setting": "Mus musculus [6]", "value": 300, "unit": "mg/kg"},
      {"measurement": "ED50", "setting": "Mus musculus [7]", "value": 31.1, "unit": "mg/kg"},
      {"measurement": "Activity", "setting": "Mus musculus [8]", "value": 100, "unit": "%"},
      {"measurement": "minimal effective dose", "setting": "Mus musculus [9]", "value": 100, "unit": "mg/kg"},
      {"measurement": "minimal effective dose", "setting": "Mus musculus [10]", "value": 300, "unit": "mg/kg"},
      {"measurement": "Time", "setting": "Mus musculus [11]", "value": 0.5, "unit": "h"},
      {"measurement": "Activity", "setting": "Mus musculus [12]", "value": 75, "unit": "%"},
      {"measurement": "ED50", "setting": "Mus musculus [13]", "value": 55.6, "unit": "mg/kg"},
      {"measurement": "Activity", "setting": "Mus musculus [14]", "value": 0, "unit": "%"},
      {"measurement": "Time", "setting": "Mus musculus [15]", "value": 0.25, "unit": "h"},
      {"measurement": "Activity", "setting": "Mus musculus [16]", "value": 75, "unit": "%"},
      {"measurement": "Activity", "setting": "Mus musculus [17]", "value": 75, "unit": "%"},
      {"measurement": "Activity", "setting": "Rattus norvegicus [18]", "value": "inactive"},
      {"measurement": "Activity", "setting": "Mus musculus [19]", "value": 100, "unit": "%"},
      {"measurement": "Activity", "setting": "Mus musculus [20]", "value": 100, "unit": "%"},
      {"measurement": "Activity", "setting": "Mus musculus [21]", "value": 100, "unit": "%"},
      {"measurement": "Activity", "setting": "Rattus norvegicus [22]", "value": "inactive"},
      {"measurement": "Time", "setting": "Mus musculus [23]", "value": 0.25, "unit": "h"},
      {"measurement": "Activity", "setting": "Rattus norvegicus [24]", "value": "inactive"},
      {"measurement": "Activity", "setting": "Rattus norvegicus [25]", "value": 25, "unit": "%"},
      {"measurement": "Activity", "setting": "Mus musculus [26]", "value": 100, "unit": "%"},
      {"measurement": "Activity", "setting": "Rattus norvegicus [27]", "value": 25, "unit": "%"}
    ]}
  ]
}
